Assay results taken from ChEMBL document CHEMBL1144619, “The synthesis and biological evaluation of novel series of nitrile-containing fluoroquinolones as antibacterial agents” (Bioorg Med Chem Lett, 2007).
≈ marks a conversion by molar mass, not a printed value.

Legend:
Streptococcus pneumoniae [1] = experiment: Antibacterial activity against Streptococcus pneumoniae SV1; type: functional
Staphylococcus aureus [2] = experiment: Antibacterial activity against Staphylococcus aureus UC76; type: functional
Haemophilus influenzae = experiment: Antibacterial activity against Haemophilus influenzae HI3542; type: functional; settings: HI-3542
Staphylococcus aureus [3] = experiment: Antibacterial activity against Staphylococcus aureus SA2552; type: functional
Streptococcus pneumoniae [4] = experiment: Antibacterial activity against fluoroquinolone resistance Streptococcus pneumoniae SP3765; type: functional
Moraxella catarrhalis = experiment: Antibacterial activity against Moraxella catarrhalis BC-3531; type: functional
hERG (KCNH2) = hERG (KCNH2) (Homo sapiens, UniProt Q12809); experiment: Displacement of [3H]dofetilide from human ERG at 300 uM; settings: probe [3H]dofetilide
Chain of hERG (KCNH2) (Q12809 whole entry): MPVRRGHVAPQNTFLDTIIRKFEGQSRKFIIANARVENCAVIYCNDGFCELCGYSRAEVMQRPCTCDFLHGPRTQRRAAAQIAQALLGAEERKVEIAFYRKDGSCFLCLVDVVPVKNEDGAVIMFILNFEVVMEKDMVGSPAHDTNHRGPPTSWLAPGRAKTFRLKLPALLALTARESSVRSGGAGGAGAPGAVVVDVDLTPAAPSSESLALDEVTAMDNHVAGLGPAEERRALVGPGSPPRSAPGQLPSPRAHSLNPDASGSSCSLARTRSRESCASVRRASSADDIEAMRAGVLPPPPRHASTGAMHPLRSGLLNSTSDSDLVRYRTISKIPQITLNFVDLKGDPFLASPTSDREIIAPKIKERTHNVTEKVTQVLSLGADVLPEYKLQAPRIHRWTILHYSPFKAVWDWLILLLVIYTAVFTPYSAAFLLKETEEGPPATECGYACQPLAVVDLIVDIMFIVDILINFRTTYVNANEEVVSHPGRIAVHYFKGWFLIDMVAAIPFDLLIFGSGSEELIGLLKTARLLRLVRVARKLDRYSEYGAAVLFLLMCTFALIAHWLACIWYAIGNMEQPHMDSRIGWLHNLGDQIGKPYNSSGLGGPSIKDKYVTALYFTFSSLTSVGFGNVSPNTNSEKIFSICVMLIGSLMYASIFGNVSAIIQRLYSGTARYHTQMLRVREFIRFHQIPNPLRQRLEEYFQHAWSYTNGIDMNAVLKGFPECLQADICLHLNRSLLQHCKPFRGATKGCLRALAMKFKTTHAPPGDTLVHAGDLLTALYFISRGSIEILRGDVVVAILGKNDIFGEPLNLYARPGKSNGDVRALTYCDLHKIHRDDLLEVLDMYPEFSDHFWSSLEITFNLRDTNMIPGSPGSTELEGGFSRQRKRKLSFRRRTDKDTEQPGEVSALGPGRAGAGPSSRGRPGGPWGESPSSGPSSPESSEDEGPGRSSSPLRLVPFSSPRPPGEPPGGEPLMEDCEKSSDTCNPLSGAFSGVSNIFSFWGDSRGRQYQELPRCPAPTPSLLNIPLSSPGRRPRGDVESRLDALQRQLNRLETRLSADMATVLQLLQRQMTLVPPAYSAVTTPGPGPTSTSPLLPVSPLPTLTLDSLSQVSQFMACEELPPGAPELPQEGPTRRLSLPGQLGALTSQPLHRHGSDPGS
Summary of the method: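 Radioligand filter-binding assay measuring displacement of [3H]-dofetilide from the hERG channel, run as in a patent protocol.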

[5] = target: Voltage-gated inwardly rectifying potassium channel KCNH2 (Homo sapiens, UniProt Q12809); experiment: Displacement of [3H]dofetilide from human ERG by fliter binding assay
Chain of Voltage-gated inwardly rectifying potassium channel KCNH2 (Q12809 whole entry): as above

Rattus norvegicus = experiment: AUC in rat at 1 mg/kg, iv; type: ADME, organism-based, Plasma; parameters: dose 1 mg/kg, route intravenous; settings: in vivo
[6] = Bioavailability in rat at 5 mg/kg, po; type: ADME, organism-based; settings: in vivo
[7] = Volume of distribution in rat at 1 mg/kg, iv; type: ADME, organism-based; parameters: dose 1 mg/kg, route intravenous; settings: in vivo, read-out: Vdss
[8] = Cmax in rat at 5 mg/kg, po; type: ADME, organism-based; parameters: dose 5 mg/kg, route oral; settings: in vivo
[9] = Clearance in rat at 1 mg/kg, iv; type: ADME, organism-based; parameters: dose 1 mg/kg, route intravenous; settings: in vivo
[10] = Half life in rat at 1 mg/kg, iv; type: ADME, organism-based; parameters: dose 1 mg/kg, route intravenous; settings: in vivo

| Compound | MIC (Streptococcus pneumoniae [1]) [µg/mL] | MIC (Staphylococcus aureus [2]) [µg/mL] | MIC (Haemophilus influenzae) [µg/mL] | MIC (Staphylococcus aureus [3]) [µg/mL] | MIC (Streptococcus pneumoniae [4]) [µg/mL] | MIC (Moraxella catarrhalis) [µg/mL] | inhibition at 300 µM (hERG (KCNH2)) [%] | Ki [5] [µM] | AUC (Rattus norvegicus) [ug/hr.ml] | bioavailability [6] [%] | Vd [7] [L/kg] | Cmax [8] [ng/mL] | clearance [9] [mL/min/kg] | half-life [10] [h] |
| --- | --- | --- | --- | --- | --- | --- | --- | --- | --- | --- | --- | --- | --- | --- |
| Cc1c(N2CC[C@@H]([C@H](C)N)C2)c(F)cc2c(=O)c(C(=O)O)cn(C3CC3)c12 | 0.002 (≈ 0.00536 µM) | 0.002 (≈ 0.00536 µM) | 0.004 (≈ 0.0107 µM) | 0.03 (≈ 0.0803 µM) | 0.03 (≈ 0.0803 µM) | 0.015 (≈ 0.0402 µM) | – | – | – | – | – | – | – | – |
| COc1c(N2CC[C@@H]([C@H](C)NCCC#N)C2)ccc2c(=O)c(C(=O)O)cn(C3CC3)c12 | 0.25 (≈ 0.589 µM) | 0.03 (≈ 0.0707 µM) | 0.5 (≈ 1.18 µM) | 0.125 (≈ 0.294 µM) | 2 (≈ 4.71 µM) | 1 (≈ 2.36 µM) | – | – | – | – | – | – | – | – |
| C[C@H]1COc2c(N3CCN(C)CC3)c(F)cc3c(=O)c(C(=O)O)cn1c23.C[C@H]1COc2c(N3CCN(C)CC3)c(F)cc3c(=O)c(C(=O)O)cn1c23.O [LEVOFLOXACIN] | – | 0.125 | 0.015 | 0.5 | – | 0.06 | 10 | – | – | – | – | – | – | – |
| COc1c(N2CC[C@@H]([C@H](C)N)C2)c(F)cc2c(=O)c(C(=O)O)cn(C3CC3)c12 | 0.004 (≈ 0.0103 µM) | 0.002 (≈ 0.00514 µM) | 0.004 (≈ 0.0103 µM) | 0.008 (≈ 0.0205 µM) | 0.03 (≈ 0.077 µM) | 0.015 (≈ 0.0385 µM) | – | – | – | – | – | – | – | – |
| CN[C@@H](CC#N)[C@@H]1CCN(c2c(F)cc3c(=O)c(C(=O)O)cn4c3c2OCC4C)C1 (stereo partly drawn) | 0.125 (≈ 0.302 µM) | 0.06 (≈ 0.145 µM) | 0.03 (≈ 0.0724 µM) | 0.125 (≈ 0.302 µM) | 2 (≈ 4.83 µM) | 0.25 (≈ 0.603 µM) | 19 | > 150 | – | – | – | – | – | – |
| CCC1(CNCCC#N)CN(c2c(F)cc3c(=O)c(C(=O)O)cn(C4CC4)c3c2C)C1 | 0.125 (≈ 0.293 µM) | 0.03 (≈ 0.0703 µM) | 0.06 (≈ 0.141 µM) | 0.03 (≈ 0.0703 µM) | 2 (≈ 4.69 µM) | 0.25 (≈ 0.586 µM) | 25 | > 150 | 6.5 | 92 | 1 | 2600 | 13 | 1.4 |
| Cc1c(N2CC(C)(CNCCC#N)C2)c(F)cc2c(=O)c(C(=O)O)cn(C3CC3)c12 | 0.125 (≈ 0.303 µM) | 0.03 (≈ 0.0727 µM) | 0.06 (≈ 0.145 µM) | 0.03 (≈ 0.0727 µM) | 2 (≈ 4.85 µM) | 0.125 (≈ 0.303 µM) | 18 | > 150 | – | – | – | – | – | – |
| COc1c(N2CC[C@@H](CNCCC#N)C2)c(F)cc2c(=O)c(C(=O)O)cn(C3CC3)c12 | 0.125 (≈ 0.292 µM) | 0.03 (≈ 0.07 µM) | 0.125 (≈ 0.292 µM) | 0.06 (≈ 0.14 µM) | 2 (≈ 4.67 µM) | 0.5 (≈ 1.17 µM) | – | 106 | – | – | – | – | – | – |
| COc1c(N2CC[C@@H](CN)C2)c(F)cc2c(=O)c(C(=O)O)cn(C3CC3)c12 | 0.06 (≈ 0.16 µM) | 0.015 (≈ 0.04 µM) | 0.015 (≈ 0.04 µM) | 0.06 (≈ 0.16 µM) | 1 (≈ 2.66 µM) | 0.125 (≈ 0.333 µM) | – | 24 | – | – | – | – | – | – |
| COc1c(N2CC[C@@H]([C@H](C)NCCC#N)C2)c(F)cc2c(=O)c(C(=O)O)cn(C3CC3)c12 | 0.015 (≈ 0.0339 µM) | 0.004 (≈ 0.00904 µM) | 0.06 (≈ 0.136 µM) | 0.008 (≈ 0.0181 µM) | 0.125 (≈ 0.282 µM) | 0.06 (≈ 0.136 µM) | 2 | > 150 | 3.5 | 70 | 2.5 | 1200 | 24 | 2.7 |
| COc1c(N2CC[C@@H]([C@H](C)N)C2)ccc2c(=O)c(C(=O)O)cn(C3CC3)c12 | 0.015 (≈ 0.0404 µM) | 0.008 (≈ 0.0215 µM) | 0.125 (≈ 0.337 µM) | 0.03 (≈ 0.0808 µM) | 0.125 (≈ 0.337 µM) | 0.06 (≈ 0.162 µM) | – | – | – | – | – | – | – | – |
| COc1c(N2CC[C@@H](CNCCC#N)C2)ccc2c(=O)c(C(=O)O)cn(C3CC3)c12 | 0.125 (≈ 0.305 µM) | 0.03 (≈ 0.0731 µM) | 0.25 (≈ 0.609 µM) | 0.25 (≈ 0.609 µM) | 2 (≈ 4.87 µM) | 1 (≈ 2.44 µM) | – | – | – | – | – | – | – | – |
